# In ChEMBL document CHEMBL3763107, “Anti-inflammatory neolignans from the roots of Magnolia officinalis” (Bioorg Med Chem, 2016):
# Activity calls are given as the source filed them. The calls are words filed in the database; no cut-off is given here.
# What was measured:
# Assay type in all cases: functional, cell-based
# [1] = (§1) Antiinflammatory activity in human neutrophils assessed as inhibition of FMLP/CB-induced elastase release using MeO-Suc-Ala-Ala-Pro-Val-p-nitroanilide as substrate incubated for 5 mins by spectrophotometric analysis; conditions: Neutrophil
# Outline: (§2)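 Neutrophils from healthy donor blood, isolated by dextran sedimentation, Ficoll gradient and hypotonic lysis, kept in Ca2+-free HBSS pH 7.4 at 4 °C. Cells at 6 × 10^5/mL with 100 µM substrate, 2 min at 37 °C, then drug or 0.1% DMSO vehicle for 5 min. Activated with 100 nM FMLP + 0.5 µg/mL CB. A405 followed continuously; % of drug-free activated control; IC50 from mean of n = 3.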
# Neutrophil [2] = experiment: as §1; outline: as §2
# [3] = (§3) Antiinflammatory activity in human neutrophils assessed as inhibition of FMLP/CB-induced superoxide anion generation by measuring superoxide dismutase-inhibitable reduction of ferricytochrome c by spectrophotometric analysis; conditions: Neutrophil
# Outline: (§4)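 Dextran/Ficoll-purified human neutrophils (6 × 10^5 cells/mL) with ferricytochrome c and 1 mM Ca2+, 2 min at 37 °C. Primed with 1 µg/mL cytochalasin B, then 100 nM FMLP. A550 monitored continuously with stirring. Superoxide taken as the SOD (100 U/mL)-inhibitable reduction using ε 21.1/mM/10 mm. IC50 from mean of n = 3.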
# Neutrophil [4] = experiment: as §3; outline: as §4
# Neutrophil [5] = experiment: Induction of FMLP/CB-mediated superoxide anion generation in human neutrophils by measuring superoxide dismutase-inhibitable reduction of ferricytochrome c by spectrophotometric analysis
# Neutrophil [6] = experiment: Induction of superoxide anion generation in human neutrophils by spectrophotometric analysis
# Neutrophil [7] = experiment: Induction of ferricytochrome c reduction in human neutrophils by spectrophotometric analysis
SMILES,IC50 [1] [µM],IC50 [3] [µM],inhibition (Neutrophil [2]),inhibition (Neutrophil [4]),Activity (Neutrophil [5]),Activity (Neutrophil [6]),Activity (Neutrophil [7])
C=CCc1ccc(O)c(-c2cc(CC=C)cc([C@@H]3[C@@H](C(C)C)CC[C@@](C)(O)[C@@H]3O)c2O)c1,10.7,15.1,Dose-dependent effect,Dose-dependent effect,,,
C=CCc1ccc(O)c(-c2cc(O[C@H]3CCc4cc(CC=C)cc(-c5cc(CC=C)ccc5O)c4O3)ccc2O)c1,2.25,,Dose-dependent effect,,Active,,
C=CCc1ccc(O)c(-c2cc(CC=C)cc([C@H]3C[C@](C)(O)CC[C@@H]3C(C)C)c2O)c1,3.56,8.16,Dose-dependent effect,Dose-dependent effect,,,
C=CCc1ccc(O)c(-c2cc(CC=C)cc(C=O)c2O)c1,0.63,,Dose-dependent effect,,,Active,
C=CCc1ccc(O)c(-c2ccc(O)c(OC)c2)c1,18.2,7.89,Dose-dependent effect,Dose-dependent effect,,,
C=CCc1ccc(Oc2cc(CC=C)cc(O)c2O)cc1 [OBOVATOR],3.3,,Dose-dependent effect,,,,Active
C=CCc1ccc(O)c(-c2ccc(O[C@@H]3CCc4cc(CC=C)cc(-c5cc(CC=C)ccc5O)c4O3)cc2O)c1,3.81,19.3,Dose-dependent effect,Dose-dependent effect,,,

# Continued by falling IC50 [1], values first:
IC50 [1] [µM],IC50 [3] [µM],SMILES,inhibition (Neutrophil [2]),inhibition (Neutrophil [4]),Activity (Neutrophil [5]),Activity (Neutrophil [6]),Activity (Neutrophil [7])
14.8,10.8,C=CCc1ccc(O)c(-c2cc(CC=C)cc([C@@H]3C=C(C)CC[C@H]3C(C)C)c2O)c1,Dose-dependent effect,Dose-dependent effect,,,
8.18,14.3,C=CCc1ccc(O)c(-c2ccc(OC)c(CC=C)c2)c1 [METHYLHONOKIOL],Dose-dependent effect,Dose-dependent effect,,,
3.67,3.54,C=CCc1ccc(Oc2cc(CC=C)c3c(c2O)O[C@@]2(C)CC[C@@H](C(C)C)[C@@H]3C2)cc1,Dose-dependent effect,Dose-dependent effect,,,
3.39,5.48,C=CCc1ccc(O)c(-c2cc(CC=C)cc(OC)c2O)c1,Dose-dependent effect,Dose-dependent effect,,,
2.59,4.17,C=CCc1ccc(O)c(-c2cc(CC=C)cc3c2O[C@@H]2[C@H]3[C@@H](C(C)C)CC[C@@]2(C)O)c1,Dose-dependent effect,Dose-dependent effect,,,
2.16,4.21,C=CCc1ccc(O)c(-c2cc(CC=C)cc([C@H]3C[C@@](C)(O)CC[C@@H]3C(C)C)c2O)c1,Dose-dependent effect,Dose-dependent effect,,,
2,3.2,CNC(=O)c1cc(Oc2ccc(NC(=O)Nc3ccc(Cl)c(C(F)(F)F)c3)cc2)ccn1 [SORAFENIB],,,,,
